How the values were obtained:
Escherichia coli = assay: Antimicrobial activity against Escherichia coli JM107 by CLSI method; format: functional; conditions: for MIC50 / MIC: Escherichia coli, JM107; for MIC: read-out: MIC100
Bacillus subtilis = assay: Antimicrobial activity against Bacillus subtilis by CLSI method; format: functional; conditions: for MIC50 / MIC: Bacillus subtilis; for MIC: read-out: MIC100
Salmonella typhimurium = assay: Antimicrobial activity against Salmonella enterica LT2 ATCC 700720 by CLSI method; format: functional, Salmonella enterica subsp. enterica serovar Typhimurium; conditions: for MIC50 / MIC: Salmonella enterica, LT2 ATCC 700720; for MIC: read-out: MIC100
Staphylococcus aureus = assay: Antimicrobial activity against Staphylococcus aureus by CLSI method; format: functional; conditions: for MIC50 / MIC: Staphylococcus aureus; for MIC: read-out: MIC100
MRC5 [1] = assay: Cytotoxicity against human MRC5 cells assessed as reduction in cell viability at 0.5 to 25 ug/ml after 24 hrs by MTT assay; format: cell-based; conditions: mrc5, 24 h
In short: (§1)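 MTT colorimetric viability test; human embryonic lung MRC5 cells or human lung cancer Calu-1 cells exposed 24 h to compound over 0.5–50 µg/ml; DMSO vehicle up to 0.4% v/v. Two or three independent experiments, each in triplicate, reported as mean ± SD.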

MRC5 [2] = assay: Cytotoxicity against human MRC5 cells assessed as reduction in cell viability at 25 ug/ml after 24 hrs by MTT assay; format: cell-based; conditions: mrc5, 24 h; in short: as §1
Calu-1 = assay: Cytotoxicity against human Calu1 cells assessed as reduction in cell viability at 50 ug/ml after 24 hrs by MTT assay; format: cell-based; conditions: calu-1, 24 h; in short: as §1

SMILES | MLD (Escherichia coli) | MIC50 (Escherichia coli) | MIC (Escherichia coli) | MLD (Bacillus subtilis) | MIC50 (Bacillus subtilis) | MIC (Bacillus subtilis) | MLD (Salmonella typhimurium) | MIC50 (Salmonella typhimurium) | MIC (Salmonella typhimurium) | MLD (Staphylococcus aureus) | MIC50 (Staphylococcus aureus) | MIC (Staphylococcus aureus) | Activity (MRC5 [1]) | Activity (MRC5 [2]) | Activity (Calu-1)
CO/N=C(\C(=O)N[C@@H]1C(=O)N2C(C(=O)O)=C(CSc3nc(=O)c(=O)[nH]n3C)CS[C@H]12)c1csc(N)n1.[Na+] | >1 µg/mL | < 0.25 mg/L | 0.25 mg/L | >=1 ug ml-1 | < 0.25 mg/L | 0.75 mg/L | >=2 ug ml-1 | < 0.25 mg/L | 0.25 mg/L | >7 µg/mL | 2 to 4 mg/L | 5.5 mg/L | – | – | –
CC(=O)OCC1=C(C(=O)[O-])N2C(=O)[C@@H](NC(=O)CCCCCCCC3C(=O)N(c4ccccc4)C3c3ccccc3)[C@H]2SC1.[Na+] (mixture of isomers) | >256 µg/mL | > 256 mg/L | > 256 mg/L | >16 µg/mL | < 0.25 mg/L | 0.75 mg/L | >256 µg/mL | > 256 mg/L | > 256 mg/L | >=1 ug ml-1 | < 0.25 mg/L | 1 mg/L | – | – | –
CC(=O)OCC1=C(C(=O)[O-])N2C(=O)[C@@H](NC(=O)CCC3C(=O)N(c4ccc(C)c(C)c4)C3c3ccccc3)[C@H]2SC1.[Na+] (mixture of isomers) | >256 µg/mL | > 256 mg/L | > 256 mg/L | 64 µg/mL | ≤ 1 mg/L | 2 mg/L | >256 µg/mL | > 256 mg/L | > 256 mg/L | >16 µg/mL | 1 mg/L | 4 to 6 mg/L | Non-Toxic | – | –
CC(=O)OCC1=C(C(=O)[O-])N2C(=O)[C@@H](NC(=O)CC3C(=O)N(c4ccc(C)c(C)c4)C3c3ccccc3)[C@H]2SC1.[Na+] (mixture of isomers) | >256 µg/mL | > 256 mg/L | > 256 mg/L | >=3.5 ug ml-1 | < 0.25 mg/L | 3.5 mg/L | >256 µg/mL | > 256 mg/L | > 256 mg/L | >16 µg/mL | > 1 mg/L | 4 to 8 mg/L | – | 20% | –
CC(=O)OCC1=C(C(=O)[O-])N2C(=O)[C@@H](NC(=O)CC3C(=O)N(c4ccccc4)C3c3ccccc3)[C@H]2SC1.[Na+] (mixture of isomers) | >256 µg/mL | > 256 mg/L | > 256 mg/L | >2.5 µg/mL | < 0.25 mg/L | 2.5 mg/L | >256 µg/mL | > 256 mg/L | > 256 mg/L | >3 µg/mL | 0.75 mg/L | 2.5 mg/L | – | – | –
COc1ccc(N2C(=O)C(CCCCCCCC(=O)N[C@@H]3C(=O)N4C(C(=O)[O-])=C(COC(C)=O)CS[C@H]34)C2c2ccccc2)cc1.[Na+] (mixture of isomers) | >256 µg/mL | > 256 mg/L | > 256 mg/L | >=2 - 4 ug ml-1 | < 0.12 mg/L | 0.25 mg/L | >256 µg/mL | > 256 mg/L | > 256 mg/L | 0.25 µg/mL | > 0.12 mg/L | < 0.25 mg/L | – | 20% | –
COc1ccc(N2C(=O)C(CC(=O)N[C@@H]3C(=O)N4C(C(=O)[O-])=C(COC(C)=O)CS[C@H]34)C2c2ccc(Cl)cc2)cc1.[Na+] (mixture of isomers) | >256 µg/mL | > 256 mg/L | > 256 mg/L | >256 µg/mL | < 4 mg/L | 32 mg/L | >256 µg/mL | > 256 mg/L | > 256 mg/L | >32 µg/mL | 4 to 8 mg/L | 32 mg/L | Non-Toxic | – | –
COc1ccc(N2C(=O)C(CC(=O)N[C@@H]3C(=O)N4C(C(=O)[O-])=C(COC(C)=O)CS[C@H]34)C2c2ccccc2)cc1.[Na+] (mixture of isomers) | >256 µg/mL | > 256 mg/L | > 256 mg/L | >=128 ug ml-1 | < 0.25 mg/L | 0.75 mg/L | >256 µg/mL | > 256 mg/L | > 256 mg/L | >1.5 µg/mL | < 0.25 mg/L | 1.5 mg/L | Non-Toxic | – | –
CC(=O)OCC1=C(C(=O)[O-])N2C(=O)[C@@H](NC(=O)CCCCCC3C(=O)N(c4ccccc4)C3c3ccccc3)[C@H]2SC1.[Na+] (mixture of isomers) | >256 µg/mL | > 256 mg/L | > 256 mg/L | >32 µg/mL | < 0.25 mg/L | 0.5 mg/L | >256 µg/mL | > 256 mg/L | > 256 mg/L | >4 µg/mL | 1.5 to 2 mg/L | 3.5 to 4 mg/L | Non-Toxic | – | Toxic
CC(=O)OCC1=C(C(=O)[O-])N2C(=O)[C@@H](NC(=O)CCC3C(=O)N(c4ccccc4)C3c3ccccc3)[C@H]2SC1.[Na+] (mixture of isomers) | >256 µg/mL | > 256 mg/L | > 256 mg/L | >32 µg/mL | < 0.25 mg/L | 1 mg/L | >256 µg/mL | > 256 mg/L | > 256 mg/L | >=3 ug ml-1 | 0.25 to 0.5 mg/L | 2.5 mg/L | Non-Toxic | – | Toxic
COc1ccc(N2C(=O)C(CC(=O)N[C@@H]3C(=O)N4C(C(=O)[O-])=C(COC(C)=O)CS[C@H]34)C2c2ccc([N+](=O)[O-])cc2)cc1.[Na+] (mixture of isomers) | >256 µg/mL | > 256 mg/L | > 256 mg/L | >256 µg/mL | 8 mg/L | 32 mg/L | >256 µg/mL | > 256 mg/L | > 256 mg/L | >32 µg/mL | 4 to 8 mg/L | 32 mg/L | Non-Toxic | – | –
COc1ccc(N2C(=O)C(CCCCCC(=O)N[C@@H]3C(=O)N4C(C(=O)[O-])=C(COC(C)=O)CS[C@H]34)C2c2ccccc2)cc1.[Na+] (mixture of isomers) | >256 µg/mL | > 256 mg/L | > 256 mg/L | >=0.75 ug ml-1 | < 0.12 mg/L | 0.25 to 0.35 mg/L | >256 µg/mL | > 256 mg/L | > 256 mg/L | >=1.75 - 2 ug ml-1 | 0.75 mg/L | 1.75 mg/L | Non-Toxic | – | –

Reference: ChEMBL document CHEMBL4616606, “New compounds for a good old class: Synthesis of two Β-lactam bearing cephalosporins and their evaluation with a multidisciplinary approach” (Bioorg Med Chem, 2020)
